IC50, Activity and ED50 data for four compounds are collected here from ChEMBL document CHEMBL1124440, “Resolved N,N-dialkylated 2-amino-8-hydroxytetralins: stereoselective interactions with 5-HT1A receptors in the brain” (J Med Chem, 1989).

For orientation: IC50 means the point on the concentration scale where inhibition reaches its midpoint. The low end stands for higher potency, the high end for lower potency. For orientation: ED50 means the midpoint of the dose-response relation. A high value points to weaker potency.

Each structure is given as a SMILES string.

Test [1] deals with T1, 5-hydroxytryptamine receptor 1A (Rattus norvegicus, UniProt P19327).
T1 sequence (P19327 whole entry): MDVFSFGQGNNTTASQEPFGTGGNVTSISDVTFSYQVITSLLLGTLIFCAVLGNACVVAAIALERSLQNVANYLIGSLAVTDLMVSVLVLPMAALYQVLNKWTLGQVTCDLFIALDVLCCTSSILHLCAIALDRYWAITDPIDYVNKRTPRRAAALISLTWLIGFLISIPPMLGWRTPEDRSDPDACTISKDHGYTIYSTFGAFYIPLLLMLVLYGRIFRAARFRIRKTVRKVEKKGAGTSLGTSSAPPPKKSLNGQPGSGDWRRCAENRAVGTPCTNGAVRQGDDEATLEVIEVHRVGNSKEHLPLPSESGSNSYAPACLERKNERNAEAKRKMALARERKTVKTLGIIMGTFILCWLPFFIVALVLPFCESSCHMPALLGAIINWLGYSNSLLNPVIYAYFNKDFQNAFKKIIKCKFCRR
The test can be described thus: Concentration of compound required to inhibit cortical 5-hydroxytryptamine 1A receptor binding sites in rat brain was evaluated. The test is classed as tissue-based.

The target of test [2] is T2, Tryptophan 5-hydroxylase 1 (Rattus norvegicus) (UniProt P09810).
T2 sequence (whole entry): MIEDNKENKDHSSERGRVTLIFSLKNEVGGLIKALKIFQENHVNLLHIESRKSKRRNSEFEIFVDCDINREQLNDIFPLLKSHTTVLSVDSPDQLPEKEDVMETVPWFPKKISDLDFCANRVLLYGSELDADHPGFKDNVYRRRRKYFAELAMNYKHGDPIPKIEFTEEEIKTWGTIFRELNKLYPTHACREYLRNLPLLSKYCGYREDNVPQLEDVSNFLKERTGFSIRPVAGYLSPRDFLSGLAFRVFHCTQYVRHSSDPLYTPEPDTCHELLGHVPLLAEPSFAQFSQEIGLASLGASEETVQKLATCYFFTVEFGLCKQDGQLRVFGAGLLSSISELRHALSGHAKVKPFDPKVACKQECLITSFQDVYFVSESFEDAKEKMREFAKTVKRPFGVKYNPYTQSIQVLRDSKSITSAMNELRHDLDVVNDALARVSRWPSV
The test can be described thus: Compound was tested for its effect on NSD 1015 induced accumulation of 5-HTP(ng/g) in rats in limbic system at a dosage of 32 umol/kg. The class given is functional, tissue-based. Put shortly: (§1)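 Rats given test drug s.c. in the neck as hydrochloride (5 mL/kg), not reserpine-pretreated; 30 min later NSD 1015 (60 mg/kg, i.e. 287 μmol/kg sc), killed 30 min after that. Brain regions dissected. 5-HTP measured by ion-pair reversed-phase HPLC with electrochemical detection. Mean ± SEM, n = 15 controls, 3–5 per dose; ANOVA with Dunnett's t test vs controls.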

In test [3] the target is T2, Tryptophan 5-hydroxylase 1 (Rattus norvegicus). Nature of the test: Compound was tested for its effect on NSD 1015 induced accumulation of 5-HTP in rats in corpus striatum at a dosage of 3.2 umol/kg. The class given is functional. Put shortly: as §1
For test [4] the target is unchanged. Nature of the test: Approximate dose levels for a half maximal reduction of 5-HTP levels. The class given is functional. Put shortly:
as §1

For test [5] the target is unchanged. The test can be described thus: Compound was tested for its effect on NSD 1015 induced accumulation of 5-HTP(ng/g) in rats in corpus striatum at a dosage of 10 umol/kg. The test is classed as functional. In outline:
as §1

Test [6] has the same target. The test can be described thus: Compound was tested for its effect on NSD 1015 induced accumulation of 5-HTP(ng/g) in rats in corpus striatum at a dosage of 100 umol/kg. The class given is functional, tissue-based. Put shortly: as §1
Test [7] shares this target. Nature of the test: Compound was tested for its effect on NSD 1015 induced accumulation of 5-HTP(ng/g) in rats in corpus striatum at a dosage of 32 umol/kg. The test is classed as functional, tissue-based. Put shortly: as §1
Test [8] shares this target. The test can be described thus: Compound was tested for its effect on NSD 1015 induced accumulation of 5-HTP(ng/g) in rats in limbic system at a dosage of 10 umol/kg. The test is classed as functional, tissue-based. Put shortly: as §1
Test [9] shares this target. Nature of the test: Compound was tested for its effect on NSD 1015 induced accumulation of 5-HTP(ng/g) in rats in limbic system at a dosage of 100 umol/kg. The class given is functional, tissue-based. Put shortly: as §1
For test [10] the target is unchanged. The test can be described thus: Compound was tested for its effect on NSD 1015 induced accumulation of 5-HTP(ng/g) in rats in limbic system at a dosage of 3.2 umol/kg. The class given is functional, tissue-based. In outline:
as §1

Test [11] concerns Rattus norvegicus. The test can be described thus: No of rats exhibiting 5-HT motor syndrome tested in reserpinized rats at a subcutaneous dose of 10 umol/kg; 0 rats out of 2 showed activity. The test is classed as functional.
For test [12], the system named is Rattus norvegicus. The test can be described thus: No of rats exhibiting 5-HT motor syndrome tested in reserpinized rats at a subcutaneous dose of 100 umol/kg; 4 rats out of 4 showed activity. The class given is functional.
For test [13], the system named is Rattus norvegicus. Nature of the test: No of rats exhibiting 5-HT motor syndrome tested in reserpinized rats at a subcutaneous dose of 32 umol/kg; 0 rats out of 4 showed activity. The test is classed as functional.
The target of test [14] is T2, Tryptophan 5-hydroxylase 1 (Rattus norvegicus). The test can be described thus: Compound was tested for its effect on NSD 1015 induced accumulation of 5-HTP in rats corpus striatum at a dosage of 10 umol/kg. The class given is functional, tissue-based. In outline:
as §1

The target is the same in test [15]. Nature of the test: Compound was tested for its effect on NSD 1015 induced accumulation of 5-HTP in rats in corpus striatum at a dosage of 32 umol/kg. The class given is functional, tissue-based. Put shortly: as §1
The target is the same in test [16]. The test can be described thus: Compound was tested for its effect on NSD 1015 induced accumulation of 5-HTP(ng/g) in rats in corpus striatum at a dosage of 3.2 umol/kg. The test is classed as functional. Put shortly:
as §1

Test [17] relates to Rattus norvegicus. The test can be described thus: No of rats exhibiting 5-HT motor syndrome tested in reserpinized rats at a subcutaneous dose of 10 umol/kg; 0 rats out of 3 showed activity. The test is classed as functional.
In test [18] the test system is Rattus norvegicus. Nature of the test: No of rats exhibiting 5-HT motor syndrome tested in reserpinized rats at a subcutaneous dose of 32 umol/kg; 4 rats out of 4 showed activity. The test is classed as functional.
The test system of test [19] is Rattus norvegicus. The test can be described thus: No of rats exhibiting 5-HT motor syndrome tested in reserpinized rats at a subcutaneous dose of 3.2 umol/kg; 0 rats out of 3 showed activity. The class given is functional.
The target in test [20] is T2, Tryptophan 5-hydroxylase 1 (Rattus norvegicus). Nature of the test: Compound was tested for its effect on NSD 1015 induced accumulation of 5-HTP in rats corpus striatum at a dosage of 0.10 umol/kg. The class given is functional, tissue-based. In outline:
as §1

Test [21] shares this target. Nature of the test: Compound was tested for its effect on NSD 1015 induced accumulation of 5-HTP in rats in corpus striatum at a dosage of 0.32 umol/kg. The class given is functional, tissue-based. Put shortly:
as §1

The target is the same in test [22]. Nature of the test: Compound was tested for its effects on NSD 1015 induced accumulation of 5-HTP(ng/g) in rats in limbic system at a dosage of 0.10 umol/kg. The class given is functional, tissue-based. Put shortly: as §1
For test [23] the target is unchanged. Nature of the test: Compound was tested for its effect on NSD 1015 induced accumulation of 5-HTP(ng/g) in rats in corpus striatum at a dosage of 1.0 umol/kg. The class given is functional. In outline: as §1
Test [24] has the same target. The test can be described thus: Compound was tested for its effect on NSD 1015 induced accumulation of 5-HTP(ng/g) in rats in limbic system at a dosage of 0.32 umol/kg. The class given is functional, tissue-based. In outline:
as §1

The target is the same in test [25]. Nature of the test: Compound was tested for its effect on NSD 1015 induced accumulation of 5-HTP(ng/g) in rats in limbic system at a dosage of 1.0 umol/kg. The class given is functional, tissue-based. Put shortly:
as §1

In test [26] the test system is Rattus norvegicus. The test can be described thus: No of rats exhibiting 5-HT motor syndrome tested in reserpinized rats at a subcutaneous dose of 3.2 umol/kg; 0 rats out of 4 showed activity. The test is classed as functional.
Test [27] concerns Rattus norvegicus. The test can be described thus: No of rats exhibiting 5-HT motor syndrome rats tested in reserpinized rats at a subcutaneous dose of 10 umol/kg; 4 rats out of 4. The class given is functional.
Test [28] deals with Rattus norvegicus. The test can be described thus: No of rats exhibiting 5-HT motor syndrome rats tested in reserpinized rats at a subcutaneous dose of 32 umol/kg; 3 rats out of 3. The class given is functional.
The subject of test [29] is Rattus norvegicus. Nature of the test: Number of rats exhibiting 5-HT motor syndrome in reserpinized rats at a subcutaneous dose of 1.0 umol/kg; 0 rats out of 3 showed activity. The class given is functional.
The subject of test [30] is Rattus norvegicus. Nature of the test: No of rats exhibiting 5-HT motor syndrome tested in reserpinized rats at a subcutaneous dose of 10 umol/kg; 0 rats out of 4 showed activity. The test is classed as functional.

On to `CN(C)[C@H]1CCc2cccc(O)c2C1`, for which, in test [1], the IC50 worked out at 675 nM. For the same compound, the Activity came to 128 ng/g in test [2]; 107 ng/g in test [3]; 69 ng/g in [5]; 45 ng/g in test [6]; 66 ng/g in [7]; 162 ng/g in test [8]. The Activity in test [9] came out at 85 ng/g; in test [10], 178 ng/g; in the test on Rattus norvegicus [11], 0; in the test on Rattus norvegicus [12] it was 4; with Rattus norvegicus [13], 0. The same compound came in with an ED50 in test [4] of 20 µmol/kg.
In the case of `CCCCN(CCCC)[C@H]1CCc2cccc(O)c2C1`, the IC50 in [1] is 46.2 nM. Besides, the Activity in test [2] was found to be 112 ng/g; in test [14], 52 ng/g; in test [15], 45 ng/g; in [16], 90 ng/g; in test [8], 95 ng/g; in test [10], 168 ng/g. In addition, the Activity in the test on Rattus norvegicus [17] was determined as 0; in the test with Rattus norvegicus [18] it was 4; with Rattus norvegicus [19], 0. The same compound yielded an ED50 in [4] of 5 µmol/kg.
For the compound `CN(C)[C@@H]1CCc2cccc(O)c2C1`, the IC50 in test [1] came out at 75 nM. In addition, the Activity in test [20] is 88 ng/g; in test [21] it was 79 ng/g; in test [22], 172 ng/g; in test [23] it was 76 ng/g; in [5] it was 44 ng/g; in test [16] it was 67 ng/g. In addition, the Activity stood at 130 ng/g in test [24]; 110 ng/g in test [25]; 89 ng/g in test [8]; 90 ng/g in test [10]; 0 with Rattus norvegicus [26]; 4 in the test on Rattus norvegicus [27]. Besides, the Activity in the test on Rattus norvegicus [28] is reported as 3; in the test with Rattus norvegicus [29], 0. The same compound had an ED50 in test [4] of 1 µmol/kg.
In test [1], `CCCCN(CCCC)[C@@H]1CCc2cccc(O)c2C1` gave a half-maximal inhibitory concentration (IC50) of 109 nM. The Activity in test [2] turned out to be 106 ng/g; in test [5], 80 ng/g; in test [7] it was 63 ng/g; in test [8], 145 ng/g; with Rattus norvegicus [30], 0; with Rattus norvegicus [18], 4. This compound also showed an ED50 in test [4] of 20 µmol/kg.
